Only some compounds are listed: those with a hit (about 1.9% of all), similar ones and a draw of the others.
FID counter – fluorescent intercalator displacement, NS3 helicase counter-screen. DNA fluorescent intercalator displacement, fluorescence. 290,000 compounds, 0.17% hits. AID 1845. inhibition, % at 7.9 µM; in the data active = inhibition above about 37%;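 also: higher means more ethidium bromide displaced from hairpin DNA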
PP5 primary – inhibitors of human protein phosphatase 5 (PP5). P53041. purified PP5c, OMFP substrate fluorescence. inhibition, % at 6.7 µM. 320,000 compounds, 0.18% hits. AID 1987;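 active = inhibition above the campaign's mean inhibition across all tested compounds plus 3 SD, cut at about 9.5% in these data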
Target sequence (P53041 whole entry, looked up): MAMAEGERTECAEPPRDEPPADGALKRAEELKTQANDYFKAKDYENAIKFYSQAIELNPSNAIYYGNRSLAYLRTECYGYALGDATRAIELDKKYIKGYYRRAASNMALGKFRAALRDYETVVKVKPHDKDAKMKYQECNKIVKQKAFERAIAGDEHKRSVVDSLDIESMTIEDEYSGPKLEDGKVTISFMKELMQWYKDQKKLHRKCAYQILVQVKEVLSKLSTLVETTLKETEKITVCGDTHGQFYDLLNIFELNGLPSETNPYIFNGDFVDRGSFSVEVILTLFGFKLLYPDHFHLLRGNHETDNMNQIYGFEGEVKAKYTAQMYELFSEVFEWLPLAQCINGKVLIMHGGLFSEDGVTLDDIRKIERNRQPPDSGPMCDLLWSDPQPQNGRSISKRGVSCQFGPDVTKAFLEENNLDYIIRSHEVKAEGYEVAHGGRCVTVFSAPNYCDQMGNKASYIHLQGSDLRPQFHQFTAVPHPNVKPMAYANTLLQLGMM
HIF act – HIF pathway transcriptional activation; U2OS HRE-luciferase reporter, luminescence; normalized: DMSO 0%, desferrioxamine 100%; activation, % at 7.5 µM (by protocol); 300,000 compounds, 0.32% hits; AID 1910;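 active = mean activation of at least 10% of the iron chelator positive control signal, with at least half of replicates also reaching 10%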
HCV NS3 hel inh – HCV NS3 helicase inhibition | AID 1800 | 290,000 compounds, 0.56% hits | NS3 helicase DNA unwinding, Cy5 molecular beacon fluorescence | inhibition, % at 10.9 µM;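 active = inhibition above the mean of all tested compounds plus 3 SD, set per campaign, cut at about 35% in these data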
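test system = hepatitis C virus NS3 helicase domain fragment enzyme | reagent = annealed dual-labelled DNA beacon duplex, ATP-started | times = 1 h at 25 °C | detection = Cy5 fluorescence, 0 and 60 min reads | read-out basis = percent inhibition from t60/t0 fluorescence ratio | control set = DMSO and thioflavine S | replication = one well per compound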
PP1 counter – PP1-alpha (human) inhibition in PP5 counter-screen; P62136; purified PP1alpha, OMFP fluorescence; inhibition, % at 6.7 µM; 320,000 compounds, 0.9% hits;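 active = inhibition above the mean inhibition of all tested compounds plus 3 SD, computed separately for each screening campaign, cut at about 15% in these data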
Numbers stand for hits; 0 = inactive; - = not tested or not shown.

SMILES	FID counter	PP5 primary	HIF act	HCV NS3 hel inh	PP1 counter
S=C(NCc1ccco1)N1CCN(c2nc(-c3ccc(Cl)cc3)cs2)CC1	0	0	0	0	0
Cc1ccc(-n2c(N)c(C(=O)Nc3c(C)n(C)n(-c4ccccc4)c3=O)c3nc4ccccc4nc32)cc1C	0	0	0	72	0
Cc1nn(CC(=O)NC(=O)NC2CCCC(C)C2C)c(=O)c(C#N)c1C (stereo not given)	-	0	0	-	0
Cc1cc(-c2csc(N)n2)c(C)n1CCC(C)C	0	0	0	0	16
COc1cccc(Oc2cn[nH]c2-c2ccc(OC)cc2O)c1	0	0	0	0	0
CCCn1cc(S(=O)(=O)c2ccc(OC)cc2)c(=O)c2cc(OC)ccc21	0	0	0	0	0
CCn1ccnc1C(O)c1ccccc1OC (stereo not given)	0	0	27	0	0
CCCC(=O)NC(c1ccccc1)c1ccc2cccnc2c1O (stereo not given)	0	0	51	0	0
O=C(O)c1ccc2cc(-c3ccccc3)[nH]c2c1	-	0	20	-	0
COc1ccc2cc(Br)ccc2c1CC(=O)NCCCN1CCOCC1	-	0	0	-	0
NS(=O)(=O)c1ccc(NC(=O)/C=C/c2cn(-c3ccccc3)nc2-c2cccc(Cl)c2)cc1	0	0	0	0	0
Cc1ccc(CSc2nnc(CCCCCNC(=O)OC(C)(C)C)o2)cc1	0	0	14	0	0
CCOC(=O)c1sc(NC(=O)CCCn2nc([N+](=O)[O-])cc2C)c(C(=O)OCC)c1C	0	0	-	0	0
COc1ccc(CC(=O)Nc2cccc(-c3nnc(-c4ccccc4)o3)c2)cc1OC	0	-	376	0	-
OCC[C@@H]1C[C@@H](O)[C@H](O)[C@]2(CCc3ccccc3O2)O1	0	0	0	0	0
Cc1cc(C)cc(OCC(=O)Nc2ccc3c(c2)OCO3)c1	0	0	0	0	0
COc1ccccc1-c1cc(C(F)(F)F)nc(S(=O)(=O)CCCC(=O)N2CCOCC2)n1	0	0	15	0	0
Cc1cccc2sc(N(CCCN(C)C)C(=O)c3ccc(C(=O)c4ccccc4)cc3)nc12	38	0	-	0	0
CCC(=O)NC(c1ccc(OC)cc1)c1cc(Cl)c2cccnc2c1O (stereo not given)	0	0	23	0	16
COc1cc(C(=O)Oc2ccccc2/C=N/NC(=O)c2ccc(Cl)cc2)cc(OC)c1OC	0	0	71	0	0
Cc1noc(C(=O)Nc2sc3c(c2C#N)CCC3)c1Cl	0	0	14	0	0
COc1ccc2c(c1)c(=O)oc1cc(OCC(=O)N3CCCC(C)C3)ccc12 (stereo not given)	0	0	0	0	16
COCCNC(=O)c1cccc(Nc2nc(-c3ccccc3)c3cc(Cl)ccc3n2)c1	0	0	0	0	0
COc1ccc(CN2CCNC(=O)C2CC(=O)N(C)CC2CCOCC2)cc1OC (stereo not given)	0	0	26	0	0
Cc1cc(-c2nnco2)c(C)n1-c1ccc(F)cc1	0	0	0	0	0
SMILES	FID counter	PP5 primary	HIF act	HCV NS3 hel inh	PP1 counter
Cc1ccc(-c2ccc(S(=O)(=O)Nc3cccnc3)cc2)cc1	0	0	0	0	16
COC(=O)c1ccc2c(c1)N(Cc1nc(-c3ccc(Cl)cc3)oc1C)C(=O)C1CCCN21 (stereo not given)	-	0	0	-	16
CCN1CCN(c2cc(N3CCN(C(=O)c4ccco4)CC3)c3c4c(onc24)-c2ccccc2C3=O)CC1	0	0	0	0	0
COc1cccc(-c2ccc(NC(=O)C3CCCN(CCCn4nc(C)cc4C)C3)cc2)c1 (stereo not given)	0	0	0	0	0
Oc1ccc(-c2cn3ccccc3n2)cc1O	0	0	45	0	0
O=C(N/N=C/c1ccc2c(c1)OCO2)c1sc2cc(Cl)ccc2c1Cl	0	0	0	0	0
CCCOc1ccc(OCCSc2ncccn2)cc1	0	0	0	0	16
CCOc1c(Nc2ccccc2O)c(=O)c1=O	0	0	0	0	0
Cc1ccc(/C=N/NC(=O)c2ccc(Br)o2)s1	0	0	9.9	0	0
Cc1cc(N/N=C/c2ccc(N(C)C)cc2)nc(NCc2ccccc2)n1	0	0	0	0	16
C=CCN1C(=O)c2ccccc2Sc2ccc(C(=O)N3CCN(C)CC3)cc21	0	0	10	0	0
O=C1CC(=C(c2ccccc2)c2ccccc2)C(=O)N1CCN1CCN(c2cccc(Cl)c2)CC1	0	0	0	0	0
O=C(CNCc1ccccn1)Nc1ccc([N+](=O)[O-])cc1C(=O)Nc1ccccc1F	0	0	0	0	0
CCOc1cc(/C=C2\SC(=Nc3ccc(F)cc3)N(c3ccc(F)cc3)C2=O)ccc1OCC(=O)O	44	0	0	0	0
CCOc1ccc(NC(=NCc2ccc3c(c2)OCO3)SC2CC(=O)N(c3ccc(OCC)cc3)C2=O)cc1 (stereo not given)	0	0	0	0	0
COc1cc(C(=O)Oc2ccccc2/C=N/NC(=O)c2ccc(C)c(Cl)c2)cc(OC)c1OC	0	0	0	0	0
COc1ccc(C(=O)Nc2ccccc2C(=O)N/N=C/c2ccccn2)cc1OC	0	0	19	0	0
Cc1ccccc1C(=O)NCCNC(=O)c1cnccn1	0	0	0	0	0
CC1=NN2C(=N)/C(=C\c3cc(C)n(Cc4ccccc4)c3C)C(=O)N=C2S1	0	0	55	0	0
Cc1cc(NC(c2cccnc2)c2ccc3cccnc3c2O)no1 (stereo not given)	0	0	22	0	0
COC(=O)C1=C(C)N(C)C(=O)NC1c1cc(Cl)c(O)c(OC)c1 (stereo not given)	0	0	692	0	0
Cc1ccc(-c2nnc(Sc3nc4ccccc4o3)c3ccccc23)cc1	0	0	94	0	0
c1ccc(Nc2nnc(-c3cccc4ccccc34)o2)cc1	0	0	0	0	0
O=C(NCCS(=O)(=O)N1CCN(c2cccc(Cl)c2)CC1)c1cc(=O)c2ccccc2o1	0	0	0	0	0
Cc1ccc(/C=N/NC(=O)CN2CCN(Cc3ccccc3Cl)CC2)o1	0	0	143	0	0
COc1ccc(NC(=O)CSc2nc3c(c(=O)[nH]2)CCC3)cc1OC	0	0	12	0	0
NC(=O)CC(NC(=O)c1ccccc1)c1ccc(NCCc2cccc(F)c2)c([N+](=O)[O-])c1 (stereo not given)	-	0	0	-	0
COc1ccccc1N1CCN(C(=O)CSc2nc3ccccc3[nH]2)CC1	0	0	0	0	17
CC(C)CN(C(=O)C1COc2ccccc2O1)c1c(N)n(CC(C)C)c(=O)[nH]c1=O (stereo not given)	-	0	-	-	0
